Assay results pooled from the literature.
Protocols differ between the studies behind these lines.
HRH3: Histamine H3 receptor (HRH3, Homo sapiens, UniProt Q9Y5N1)
SLC10A2: Ileal sodium/bile acid cotransporter (SLC10A2, Homo sapiens, UniProt Q12908)
DRD5: D(1B) dopamine receptor (DRD5, Homo sapiens, UniProt P21918)
WDR5: WD repeat-containing protein 5 (WDR5, Homo sapiens, UniProt P61964)
Hypoxanthine-guanine-xanthine phosphoribosyltransferase: Hypoxanthine-guanine-xanthine phosphoribosyltransferase (Plasmodium falciparum, UniProt P20035)
CYP1B1: Cytochrome P450 1B1 (CYP1B1, Homo sapiens, UniProt Q16678)

Compound | target | test | conditions | Ki
CN(C)c1ccc(/C=C2\CCc3ccc(OCCCN4CCCCC4)cc3C2=O)cc1 | HRH3 | ligand displacement, radioligand | cell membranes | 149 nM
CCCCNc1cc(C(=O)O)cc(S(N)(=O)=O)c1Oc1ccccc1 | SLC10A2 | transporter uptake, inhibitor | – | 225000 nM
CCOC(=O)[C@](CC)(CCCS(=O)(=O)CCOCCOCCNC(=O)OC(C)(C)C)NC(=O)c1ccc(C2CC2)c(Cc2ccc(F)cc2)n1 | Cannabinoid receptor 2 (CNR2, Homo sapiens, UniProt P34972) | ligand displacement, radioligand | cell membranes | 45 nM
O=C1c2ccccc2CCN1CCCCN1CCN(c2cccc(Cl)c2Cl)CC1 | DRD5 | ligand displacement, radioligand | – | 2380 nM
CCOC(=O)C1=C(COCCN)NC(C)=C(C(=O)OC)C1c1ccccc1Cl (centres unmarked) | SLC10A2 | transporter uptake, inhibitor | – | < 100000 nM
COc1cc(CNC(=O)c2cccc(CNC3=NCCN3)c2F)cc(OC)c1 | WDR5 | ligand displacement, FP | – | 1230 nM
CC(C)(C#N)c1cc(Cn2cncn2)cc(C(C)(C)C#N)c1 | SLC10A2 | transporter uptake, inhibitor | – | 402000 nM
O=C1CCCc2cc(OCc3ccc(OCCCN4CCCCC4)cc3)ccc21 | HRH3 | ligand displacement, radioligand | cell membranes | 19 nM
O=C1c2ccccc2CCCN1CCCCN1CCN(c2ccccn2)CC1 | DRD5 | ligand displacement, radioligand | – | > 10000 nM
COc1ccc([C@@H]2Sc3ccccc3N(CCN(C)C)C(=O)[C@@H]2OC(C)=O)cc1 | SLC10A2 | transporter uptake, inhibitor | – | 211000 nM
O=C1CCCc2ccc(OCc3ccc(OCCCN4CCCCC4)cc3)cc21 | HRH3 | ligand displacement, radioligand | cell membranes | 17 nM
CCCc1ccc(OCCCCCN2CCCCCC2)cc1 | HRH3 | ligand displacement, radioligand | cell membranes | 56.3 nM
Cc1nc(F)ccc1-c1cc(C(=O)NCc2ccc(Cl)c(Cl)c2)ccc1Cn1ccn(C)c1=N | WDR5 | ligand displacement, TR-FRET | – | > 33 nM
O=C1N[C@@H]([C@@H](CO)NCc2c[nH]c3c(O)ncnc23)CO1 | Hypoxanthine-guanine-xanthine phosphoribosyltransferase | enzyme activity, inhibitor | pH 7.4 | > 20000 nM
CCCc1ccc(OCCCCCN2CCCC(C)C2)cc1 (centres unmarked) | HRH3 | ligand displacement, radioligand | cell membranes | 38.4 nM
COc1ccc(C2=NN(C3CCCCCC3)C(=O)C3CC=CCC23)cc1-c1ccc(C(=O)N2CC[C@@H](O)C2)cc1 (mixture of isomers) | Class 1 phosphodiesterase PDEB1 (PDEB1, Trypanosoma brucei, UniProt Q8WQX9) | enzyme activity, inhibitor | – | 251 nM
CN(C)c1ccc(/C=C2\CCc3cc(OCCCN4CCCCC4)ccc3C2=O)cc1 | HRH3 | ligand displacement, radioligand | cell membranes | 70 nM
CCc1ccc(CCOc2ccc(CC3SC(=O)NC3=O)cc2)nc1 (centres unmarked) | SLC10A2 | transporter uptake, inhibitor | – | < 100000 nM
C#Cc1cccc2oc(-c3ccccc3)cc(=O)c12 | CYP1B1 | enzyme activity, inhibitor, fluorescence | 6 min, pH 7.6 | 210 nM

Compound | target | test | conditions | Ki
OC[C@@]12C[C@@H]1[C@@H](n1cnc3c(NC(C4CCCC4)C4CCCC4)nc(Cl)cc31)[C@H](O)[C@@H]2O | DRD5 | cell-free assay, radioligand | – | 5100 nM
CN1CCN(CCCOc2ccc(Nc3nccc(NCc4ccccc4)n3)cc2)CC1 | HRH3 | ligand displacement, radioligand | cell membranes | 383 nM
CCOc1c(O)cc(Br)c2c1CN1CCc3cc(OCC(F)F)c(O)cc3[C@@H]1C2 | DRD5 | cell-free assay, radioligand | – | 82 nM
NS(=O)(=O)NC[C@@H](CO)NCc1c[nH]c2c(O)ncnc12 | Hypoxanthine-guanine-xanthine phosphoribosyltransferase | enzyme activity, inhibitor | pH 7.4 | > 20000 nM
COc1cc(O)c(CC=C(C)C)c2c1C(=O)CC(c1ccc(O)cc1)O2 (centres unmarked) | CYP1B1 | enzyme activity, inhibitor, fluorescence | 15 min, pH 7.4 | 540 nM
CCOC(=O)C1=C(C)NC(C)=C(C(=O)OC)C1c1cccc(Cl)c1Cl (centres unmarked) | SLC10A2 | transporter uptake, inhibitor | – | 49700 nM
O=c1cc([C@@H](CO)NCc2c[nH]c3c(O)ncnc23)o[nH]1 | Hypoxanthine-guanine-xanthine phosphoribosyltransferase | enzyme activity, inhibitor | pH 7.4 | > 20000 nM
O=C(NCc1cc(Cl)cc(Cl)c1)c1cccc(Cn2ccnc2)c1 | WDR5 | ligand displacement, TR-FRET | – | > 33 nM
C#Cc1ccc2oc(-c3ccccc3)cc(=O)c2c1 | CYP1B1 | enzyme activity, inhibitor, fluorescence | 6 min, pH 7.6 | 540 nM
NS(=O)(=O)c1cc2c(cc1Cl)NC(C(Cl)Cl)NS2(=O)=O (centres unmarked) | SLC10A2 | transporter uptake, inhibitor | – | 377000 nM
COc1ccccc1N1CCN(CCCCN2CCc3ccccc3C2=O)CC1 | DRD5 | ligand displacement, radioligand | – | 6860 nM
CCc1ccc(OCCCCCCN2CCCC(C)C2)cc1 (centres unmarked) | HRH3 | ligand displacement, radioligand | cell membranes | 74.1 nM
NS(=O)(=O)NC[C@@H](CO)NCc1c[nH]c2c(O)nc(O)nc12 | Hypoxanthine-guanine-xanthine phosphoribosyltransferase | enzyme activity, inhibitor | pH 7.4 | > 20000 nM
CC(=O)S[C@@H]1CC2=CC(=O)CC[C@]2(C)[C@H]2CC[C@@]3(C)[C@@H](CC[C@@]34CCC(=O)O4)[C@H]12 | SLC10A2 | transporter uptake, inhibitor | – | 110000 nM
CN(C(=O)[C@@H]1Cc2ccccc2CN1C(=O)Cc1ccc(Cl)cc1)c1ccc(N2CCCCC2=O)cc1 | Coagulation factor X (F10, Homo sapiens, UniProt P00742) | enzyme activity, inhibitor, absorbance | – | 650 nM
O=C1CN(C[C@@H](CO)NCc2c[nH]c3c(O)ncnc23)S(=O)(=O)N1 | Hypoxanthine-guanine-xanthine phosphoribosyltransferase | enzyme activity, inhibitor | pH 7.4 | > 20000 nM
CCCCN1CCC(COC(=O)c2ccc(N)c(OCF)c2)CC1 | DRD5 | cell-free assay, radioligand | – | > 10000 nM
Cc1nc(F)ccc1-c1cc(Cn2ccn(C)c2=N)cc(C(=O)NCc2ccc(Cl)c(Cl)c2)c1 | WDR5 | ligand displacement, FP | – | < 0.001 nM
C#Cc1ccc(-c2cc(=O)c3ccccc3o2)cc1 | CYP1B1 | enzyme activity, inhibitor, fluorescence | 6 min, pH 7.6 | 130 nM
